# Published values collected from several papers.
# Compare with care: the assays were run in different laboratories.
SMILES,system,conditions,Cmax
COC(=O)C(NC(=O)c1cn(CCCCCF)c2ccccc12)C(C)(C)C (stereo not drawn),"male Sprague-Dawley rat, plasma","subcutaneous, 50 µg/kg",1.72 ng/mL
C#Cc1ccc2c(c1)C(c1ccccn1)=NCc1c(-c3cnco3)ncn1-2,"rat, plasma","oral, 2 mg/kg",395 nM
[2H]C([2H])(c1cc(F)c(F)cc1F)n1c(=O)n(Cc2ncn(C)n2)c(=O)[nH]/c1=N\c1cc2cn(C)nc2cc1Cl,"male Sprague-Dawley rat, plasma","intravenous, 5 mg/kg",25200 ng/mL
CCCCCn1nc(C(=O)Nc2cccc3ccccc23)c2ccccc21,"male Long-Evans rat, plasma","intraperitoneal, 3 mg/kg",213 ng/mL
[2H]C([2H])([2H])n1cc2cc(Nc3nc(=O)n(Cc4ncn(C)n4)c(=O)n3Cc3cc(F)c(F)cc3F)c(Cl)cc2n1,"male Sprague-Dawley rat, plasma","intravenous, 5 mg/kg",23900 ng/mL
CCCCCCCC(=O)N[C@@H](CCCCN)C(=O)N[C@@H](CCCCN)C(=O)N[C@@H](C)C(=O)N[C@@H](CC(C)C)C(=O)N[C@@H](CCCCN)C(=O)N[C@@H](CC(C)C)C(=O)N[C@@H](C)C(=O)N[C@@H](CCCCN)C(=O)N[C@@H](CCCCN)C(=O)N1CCC[C@H]1C(=O)N[C@@H](CC(C)C)C(=O)N[C@@H](CCCCN)C(=O)N[C@@H](CC(C)C)C(=O)N[C@@H](CC(C)C)C(=O)N[C@@H](CCCCN)C(N)=O,"male Sprague-Dawley rat, blood","intravenous, 3 mg/kg, infusion",273 ng/mL
N=c1c2c(-c3ccccc3)c(-c3ccccc3)n(Cc3ccccc3)c2ncn1[C@H]1CC[C@H](O)CC1,"male Sprague-Dawley rat, plasma","oral, 2 mg/kg, single dose",133 ng/mL
Cl.Cl.O=C(CCN1CCCCC1)c1ccc(-c2ccc(C(=O)CCN3CCCCC3)cc2)cc1,"Sprague-Dawley rat, plasma","intravenous, 5 mg/kg",725 ng/mL
O=C(Nc1cccnn1)N1CCN([C@@H]2CCOc3cc(C(F)(F)F)ccc32)CC1,"male Sprague-Dawley rat, plasma","oral, 3 mg/kg",1520 nM
COc1ccc2c3c1O[C@H]1C[C@@H](OC(=O)c4ccccc4)C=C[C@@]31CCN(C)C2,"rat, brain","intravenous, 5 mg/kg",13600 ng/g
COc1ncccc1-c1cnn2ccc(N3CCN(C(=O)OC(C)C)CC3)nc12,"rat, plasma","oral, 10 mg/kg",3100 nM
CCCCCn1cc(C(=O)Nc2cccc3ccccc23)c2ccccc21,"male Long-Evans rat, plasma","intraperitoneal, 3 mg/kg",296 ng/mL
O=C([O-])C(=O)[O-].[NH-][C@@H]1CCCC[C@H]1[NH-].[Pt+4] (relative stereo),"rat, plasma","intravenous, 5 mg/kg",2450 ng/mL
Cc1ncc(C)n2nc(/C=C/c3nc(N4CCCC4)cc(N4CCOCC4)n3)nc12,"male Sprague-Dawley rat, plasma","oral, 0.3 mg/kg",36 nM
CCC[C@@](N)(CO)CCc1ccc(OCCCCCC(C)C)cc1,"rat, plasma","oral, 100 mg/kg",1030 nM
